# Reference: ChEMBL document CHEMBL1137295, “Discovery of HIV-1 protease inhibitors with picomolar affinities incorporating N-aryl-oxazolidinone-5-carboxamides as novel P2 ligands” (J Med Chem, 2006)
# pKi: −log10 of the molar value.
# Experiments:
# [1] = biological target: Human immunodeficiency virus type 1 protease (Human immunodeficiency virus 1, UniProt Q72874, Q7K); experiment: Inhibition of wild type HIV1 protease Q7K mutant
# In short: (§1)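 Protease desalted into 20 mM sodium acetate pH 5, about 50 nM apparent by A280. Preincubated with inhibitor in DMSO 20-30 min at room temperature. Buffer 0.1 M NaOAc, 1 M NaCl, 1 mM EDTA, 1 mM DTT, 2% DMSO, 1 mg/mL BSA, pH 4.7. Read 340/490 nm, 30 °C, ~10 min. Ki by nonlinear fit of initial velocity versus inhibitor concentration.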
# [2] = biological target: Human immunodeficiency virus type 1 protease (Human immunodeficiency virus 1, UniProt Q72874, G48V/I54V/L10I/L63P/V82A); experiment: Inhibition of HIV1 protease L10I/G48V/I54V/L63P/V82A mutant; in short: as §1
# [3] = biological target: Human immunodeficiency virus type 1 protease (Human immunodeficiency virus 1, UniProt Q72874, D30N/L63P/N88D); experiment: Inhibition of HIV1 protease D30N/L63P/N88D mutant; in short: as §1
# [4] = biological target: Human immunodeficiency virus type 1 protease (Human immunodeficiency virus 1, UniProt Q72874, A71V/G73S/I84V/L10I/L63P/L90M); experiment: Inhibition of HIV1 protease L10I/L63P/A71V/G73S/I84V/L90M mutant; in short: as §1
compound,measurement,setting,value
CC(C)CN(C[C@@H](O)[C@H](Cc1ccccc1)NC(=O)[C@@H]1CN(c2ccc(F)c(F)c2)C(=O)O1)S(=O)(=O)c1ccc(N)cc1,pKi,[1],9.64
COc1ccc(S(=O)(=O)N(CC2CC2)C[C@@H](O)[C@H](Cc2ccccc2)NC(=O)[C@@H]2CN(c3ccc(C(C)=O)cc3)C(=O)O2)cc1,pKi,[1],9.10
COc1ccc(S(=O)(=O)N(CC(C)C)C[C@@H](O)[C@H](Cc2ccccc2)NC(=O)[C@@H]2CN(c3cccc(C(F)(F)F)c3)C(=O)O2)cc1,pKi,[1],11.22
CC(=O)c1ccc(N2C[C@@H](C(=O)N[C@@H](Cc3ccccc3)[C@H](O)CN(CC(C)C)S(=O)(=O)c3ccc4c(c3)OCO4)OC2=O)cc1,pKi,[1],10.80
CC(C)CN(C[C@@H](O)[C@H](Cc1ccccc1)NC(=O)[C@@H]1CN(c2cccc(C(F)(F)F)c2)C(=O)O1)S(=O)(=O)c1ccc2c(c1)OCO2,pKi,[1],10.80
CC(C)CN(C[C@@H](O)[C@H](Cc1ccccc1)NC(=O)[C@@H]1CN(c2cccc(F)c2)C(=O)O1)S(=O)(=O)c1ccc(N)cc1,pKi,[1],9.77
"COc1cccc(S(=O)(=O)N(CC2CCCO2)C[C@@H](O)[C@H](Cc2ccccc2)NC(=O)[C@@H]2CN(c3cccc(F)c3)C(=O)O2)c1 (single isomer, unassigned)",pKi,[1],6.82
COc1ccc(S(=O)(=O)N(CC(C)C)C[C@@H](O)[C@H](Cc2ccccc2)NC(=O)[C@@H]2CN(c3cccc(C(F)(F)F)c3)C(=O)O2)cc1F,pKi,[1],10.14
COc1ccc(S(=O)(=O)N(CC(C)C)C[C@@H](O)[C@H](Cc2ccccc2)NC(=O)[C@@H]2CN(c3ccc(C(C)=O)cc3)C(=O)O2)cc1,pKi,[2],9.11
same,pKi,[3],9.75
same,pKi,[4],8.71
COc1ccc(S(=O)(=O)N(CC(C)C)C[C@@H](O)[C@H](Cc2ccccc2)NC(=O)[C@H]2CN(c3ccccc3)C(=O)O2)cc1,pKi,[1],7.97
COc1ccc(S(=O)(=O)N(CC(C)C)C[C@@H](O)[C@H](Cc2ccccc2)NC(=O)[C@@H]2CN(c3cccc(F)c3)C(=O)O2)cc1,pKi,[1],10.08
same,pKi,[2],8.45
same,pKi,[3],10.10
same,pKi,[4],8.31
CC(=O)c1ccc(N2C[C@@H](C(=O)N[C@@H](Cc3ccccc3)[C@H](O)CN(CC(C)C)S(=O)(=O)c3ccc(N)cc3)OC2=O)cc1,pKi,[1],9.74
COc1cccc(S(=O)(=O)N(Cc2cccs2)C[C@@H](O)[C@H](Cc2ccccc2)NC(=O)[C@@H]2CN(c3cccc(F)c3)C(=O)O2)c1,pKi,[1],6.72
CC(C)CN(C[C@@H](O)[C@H](Cc1ccccc1)NC(=O)[C@@H]1CN(c2ccccc2)C(=O)O1)S(=O)(=O)c1ccc(N)cc1,pKi,[1],9.28
same,pKi,[2],8.68
same,pKi,[3],9.04
same,pKi,[4],7.99
COc1ccc(S(=O)(=O)N(CC(C)C)C[C@@H](O)[C@H](Cc2ccccc2)NC(=O)[C@@H]2CN(c3ccccc3)C(=O)O2)cc1,pKi,[1],10.00
COc1cccc(S(=O)(=O)N(Cc2cccs2)C[C@@H](O)[C@H](Cc2ccccc2)NC(=O)[C@@H]2CN(c3ccccc3)C(=O)O2)c1,pKi,[1],6.62
CC(=O)c1cccc(N2C[C@@H](C(=O)N[C@@H](Cc3ccccc3)[C@H](O)CN(CC(C)C)S(=O)(=O)c3ccc(N)cc3)OC2=O)c1,pKi,[1],10.49
COc1cccc(S(=O)(=O)N(CC(C)C)C[C@@H](O)[C@H](Cc2ccccc2)NC(=O)[C@@H]2CN(c3ccc(C(C)=O)cc3)C(=O)O2)c1,pKi,[1],9.08
COc1ccc(S(=O)(=O)N(CC(C)C)C[C@@H](O)[C@H](Cc2ccccc2)NC(=O)[C@@H]2CN(c3ccc(F)c(F)c3)C(=O)O2)cc1,pKi,[1],10.18
same,pKi,[2],8.93
same,pKi,[3],9.82
same,pKi,[4],8.06
CC(C)CN(C[C@@H](O)[C@H](Cc1ccccc1)NC(=O)[C@@H]1CN(c2cccc(F)c2)C(=O)O1)S(=O)(=O)c1ccc2c(c1)OCO2,pKi,[1],9.97
"COc1cccc(S(=O)(=O)N(CC2CCCO2)C[C@@H](O)[C@H](Cc2ccccc2)NC(=O)[C@@H]2CN(c3ccccc3)C(=O)O2)c1 (single isomer, unassigned)",pKi,[1],7.38
O=C(N[C@@H](Cc1ccccc1)[C@H](O)CN(Cc1cccs1)S(=O)(=O)c1cc(F)c(F)cc1F)[C@@H]1CN(c2ccccc2)C(=O)O1,pKi,[1],6.77
CC(=O)c1cccc(N2C[C@@H](C(=O)N[C@@H](Cc3ccccc3)[C@H](O)CN(CC(C)C)S(=O)(=O)c3ccc(OC(F)(F)F)cc3)OC2=O)c1,pKi,[1],8.70
O=C(N[C@@H](Cc1ccccc1)[C@H](O)CN(Cc1cccs1)S(=O)(=O)c1cc(F)c(F)cc1F)[C@@H]1CN(c2cccc(F)c2)C(=O)O1,pKi,[1],6.80
COc1ccc(S(=O)(=O)N(CC(C)C)C[C@@H](O)[C@H](Cc2ccccc2)NC(=O)[C@@H]2CN(c3cccc(F)c3)C(=O)O2)cc1F,pKi,[1],10.15
CC(=O)c1cccc(N2C[C@@H](C(=O)N[C@@H](Cc3ccccc3)[C@H](O)CN(CC(C)C)S(=O)(=O)c3ccc4c(c3)OCO4)OC2=O)c1,pKi,[1],11.22
same,pKi,[2],9.14
same,pKi,[3],9.63
same,pKi,[4],8.45
COc1ccc(S(=O)(=O)N(CC(C)C)C[C@@H](O)[C@H](Cc2ccccc2)NC(=O)[C@@H]2CN(c3cccc(C(C)=O)c3)C(=O)O2)cc1,pKi,[2],9.80
same,pKi,[3],10.41
same,pKi,[4],8.47
COc1cccc(S(=O)(=O)N(CC(C)C)C[C@@H](O)[C@H](Cc2ccccc2)NC(=O)[C@@H]2CN(c3ccccc3)C(=O)O2)c1,pKi,[1],8.42
CC(=O)c1ccc(N2C[C@@H](C(=O)N[C@@H](Cc3ccccc3)[C@H](O)CN(Cc3cccs3)S(=O)(=O)c3cc(F)c(F)cc3F)OC2=O)cc1,pKi,[1],6.78
COc1ccc(S(=O)(=O)N(CC(C)C)C[C@@H](O)[C@H](Cc2ccccc2)NC(=O)[C@@H]2CN(c3ccc(F)c(F)c3)C(=O)O2)cc1F,pKi,[1],9.46
COc1ccc(S(=O)(=O)N(CC2CC2)C[C@@H](O)[C@H](Cc2ccccc2)NC(=O)[C@@H]2CN(c3ccc(F)c(F)c3)C(=O)O2)cc1,pKi,[1],9.24
COc1cccc(S(=O)(=O)N(Cc2cccs2)C[C@@H](O)[C@H](Cc2ccccc2)NC(=O)[C@@H]2CN(c3ccc(C(C)=O)cc3)C(=O)O2)c1,pKi,[1],7.53
COc1ccc(S(=O)(=O)N(CC2CC2)C[C@@H](O)[C@H](Cc2ccccc2)NC(=O)[C@@H]2CN(c3cccc(F)c3)C(=O)O2)cc1,pKi,[1],9.59
CC(C)CN(C[C@@H](O)[C@H](Cc1ccccc1)NC(=O)[C@@H]1CN(c2cccc(C(F)(F)F)c2)C(=O)O1)S(=O)(=O)c1ccc(N)cc1,pKi,[1],10.38
same,pKi,[2],8.35
same,pKi,[3],9.44
same,pKi,[4],7.91
COc1ccc(S(=O)(=O)N(CC(C)C)C[C@@H](O)[C@H](Cc2ccccc2)NC(=O)[C@@H]2CN(c3ccc(C(C)=O)cc3)C(=O)O2)cc1F,pKi,[1],10.10
CC(C)CN(C[C@@H](O)[C@H](Cc1ccccc1)NC(=O)[C@@H]1CN(c2cccc(C(F)(F)F)c2)C(=O)O1)S(=O)(=O)c1ccc(OC(F)(F)F)cc1,pKi,[1],8.00
COc1ccc(S(=O)(=O)N(CC(C)C)C[C@@H](O)[C@H](Cc2ccccc2)NC(=O)[C@@H]2CN(c3cccc(OC)c3)C(=O)O2)cc1,pKi,[1],10.35
CC(C)CN(C[C@@H](O)[C@H](Cc1ccccc1)NC(=O)[C@@H]1CN(c2ccc(F)c(F)c2)C(=O)O1)S(=O)(=O)c1ccc2c(c1)OCO2,pKi,[1],10.07
CC(C)CN(C[C@@H](O)[C@H](Cc1ccccc1)NC(=O)[C@H]1CN(c2ccccc2)C(=O)O1)S(=O)(=O)c1ccc(N)cc1,pKi,[1],7.43
